Compound activity from PubChem.
HTRA1 inh = HTRA1 (human) protease inhibition; Q92743; recombinant HTRA1, FP-rhodamine activity-based probe, fluorescence polarization; inhibition, % at 5.96 µM; hit rate 0.5% among 340,000; in the data active = inhibition above about 36%;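 note: 0% = enzyme with DMSO and 100% = wells lacking enzyme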
SIAE inh = inhibitors of human sialic acid acetylesterase SIAE. inhibition, % at 9.66 µM. SIAE FP-Rh probe binding, fluorescence polarization. hit rate 0.69% among 370,000. Q9HAT2. AID 1053197;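 active = inhibition above a cutoff: mean of compounds within the control limits plus 3 SD of those, cut at about 17% in these data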;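 note: 0% = plate median of compound wells and 100% = probe without SIAE protein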
mABHD4 FP = inhibitors of mouse ABHD4; Q8VD66; purified mABHD4, FP-Rh probe fluorescence polarization; inhibition, % at 8.92 µM; hit rate 0.54% among 370,000;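 active = inhibition exceeding the mean over every tested compound plus 3 SD, cut at about 30% in these data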;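 note: 0% = plate median of compound wells and 100% = S159A mutant with DMSO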
Target sequence (Q8VD66 whole entry, looked up): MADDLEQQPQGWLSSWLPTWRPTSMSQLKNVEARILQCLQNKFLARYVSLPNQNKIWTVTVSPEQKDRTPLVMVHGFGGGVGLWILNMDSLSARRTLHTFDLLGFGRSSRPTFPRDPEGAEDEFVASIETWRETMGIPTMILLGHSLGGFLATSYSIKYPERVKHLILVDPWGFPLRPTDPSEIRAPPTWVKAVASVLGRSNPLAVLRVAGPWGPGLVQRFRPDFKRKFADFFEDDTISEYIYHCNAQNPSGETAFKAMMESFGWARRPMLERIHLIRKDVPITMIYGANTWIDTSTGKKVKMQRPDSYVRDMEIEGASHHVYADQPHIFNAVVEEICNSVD
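Assay system: wild-type mouse ABHD4 protein; compound: single nominal dose of 8.92 µM, 0.89% DMSO final; schedule: 45 min + 60 min at 25 °C; measured by: FP readout, ex 525 nm / em 598 nm; evaluation: % inhibition of FP-Rh probe binding versus controls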
TCR-CD3 inh = blocks the human TCR-CD3 interaction; TAMRA-labeled TCR probe fluorescence, biochemical; inhibition, % at 9.4 µM; hit rate 0.37% among 360,000;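 note: recombinant mutant TCR 2C K166C tagged with TAMRA read by polarization; 0% = receptor in buffer alone and 100% = receptor with positive control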
ARNT TACC3 PPI = disruptors of human ARNT/TACC3 interaction; Q9Y6A5; AlphaScreen His-ARNT PAS-B/GST-TACC3 binding, luminescence; TACC3 fragment carries E629A point mutation; inhibition, % at 9.99 µM; hit rate 0.66% among 390,000;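 active = mean inhibition of replicates at least 50% and at least half of replicates each reaching 50%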;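 note: 0% = complete ARNT plus TACC3 wells and 100% = ARNT alone without TACC3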
AlphaScreen ctr = AlphaScreen artifact in ARNT/TACC3 counter-screen. shares compounds with ARNT TACC3 PPI. AC50, µM (doses to about 68 µM), for the others: top-dose activity change, negative = signal decrease. hit rate 50% among 1,200. His-ARNT PASB-GST AlphaScreen artifact counter-screen, luminescence. AID 651705;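 active = every separate test run was called active for a drop in luminescence, with AC50 within twice the top valid dose, actives reach about 71 µM in these data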
BSA probe FL = counter-screen for TCR-CD3 interaction inhibitors: BSA probe. TAMRA-labeled BSA probe fluorescence counterscreen. hit rate 10% among 1,200. inhibition, % at 9.4 µM. shares compounds with TCR-CD3 inh; in the data active = inhibition above about 23%;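 note: 0% = buffer low control and 100% = reference high control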
TCR-CD3 conf = TCR-CD3 interaction inhibition, confirmation; shares compounds with TCR-CD3 inh; TAMRA-labeled TCR probe fluorescence binding assay; inhibition, % at 9.4 µM; hit rate 48% among 1,200
mABHD4 conf = ABHD4 (mouse) inhibition, FP confirmation; inhibition, % at 8.92 µM; hit rate 55% among 1,800; shares compounds with mABHD4 FP; AID 720658; purified mABHD4, FP-Rh probe fluorescence polarization;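 active = mean inhibition across replicates above the hit cutoff set in the primary screen, cut at about 30% in these data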;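 note: 0% = wild-type ABHD4 with DMSO and 100% = catalytically dead S159A mutant with DMSO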
An asterisk follows results filed as active; x = no result shown. Hits are enriched below; roughly 1.8% of the tested compounds scored in any of these assays. Cut-off read from the data, not from the text of the source, unless noted: active = inhibition above about 19%; inactive = the rest.

SMILES	HTRA1 inh	SIAE inh	mABHD4 FP	TCR-CD3 inh	ARNT TACC3 PPI	mABHD4 conf	others
COc1ccc(-c2ccc([C@@H]3[C@H](CO)N4CCCCN(C(=O)Cc5ccccc5)C[C@@H]34)cc2)cc1	x	x	x	x	4.9	x
COc1cc2c(cc1O)CC1c3c(cc(O)c(OC)c3-2)CCN1C (stereo unspecified)	8.3	11.1	24.2	21.6*	19.2	x	BSA probe FL=-1.3;TCR-CD3 conf=6.5
NC(=O)c1ccc(N=Cc2c(O)n(Cc3ccco3)c(=O)[nH]c2=O)cc1	-3.5	-2.0	-4.5	20.5*	1.0	x	BSA probe FL=13.1;TCR-CD3 conf=25.5*
CC(=O)Nc1ccc(C=C2C(=O)NC(=O)NC2=O)cc1	-0.7	-0.5	8.6	51.0*	1.3	x	BSA probe FL=-3.2;TCR-CD3 conf=-3.7
Oc1ccc(C[C@H]2NCCc3cc(O)c(O)cc32)cc1O	27.7	15.9	14.9	112.7*	5.6	x	BSA probe FL=-5.2;TCR-CD3 conf=19.4*
O=C(Cc1ccccc1)N1CCCCN2[C@H](CO)[C@H](c3ccc(C#CC4(O)CCCC4)cc3)[C@@H]2C1	x	x	x	x	0.7	x
COC(=O)[C@H]1N[C@H]2c3ccc(C4=CCCC4)c(=O)n3C[C@H]2[C@@H]1CO	x	x	x	x	-0.8	x
O=C(Cc1ccccc1)N1CCCCN2[C@H](CO)[C@@H](c3ccc(C#Cc4ccccc4)cc3)[C@H]2C1	x	x	x	x	-20.0	x
C/C(=N\NC(=O)c1ccccc1O)c1c(O)n(C2CCCCC2)c(=O)[nH]c1=O	17.1	-6.3	37.5*	14.8	7.4	43.9*
O=[N+]([O-])c1cc(O)c(O)c([N+](=O)[O-])c1	35.0	5.6	74.2*	8.7	3.7	49.6*
COC(=O)[C@H]1[C@H](CO)[C@H]2Cn3c(ccc(-c4ccccc4)c3=O)[C@@H]1N2CC1CCCCC1	x	x	x	x	-12.5	x
N#Cc1cccc(-c2ccc([C@@H]3[C@@H](CO)N4CCCCN(C(=O)Cc5ccccc5)C[C@H]34)cc2)c1	x	x	x	x	2.0	x
C[C@]12CC[C@@H]3c4ccc(O)c(O)c4CC[C@H]3[C@@H]1CC[C@@H]2O	27.5	-7.0	30.4*	10.5	-2.2	18.9
CCCCCCCSc1cc(OC)c(CCN(C)C)cc1OC	21.4	6.6	31.8*	8.8	26.6	35.2*
C/C(=N\Nc1ccccc1)c1c(O)n(Cc2ccccc2)c(=O)[nH]c1=O	-7.9	-0.1	-7.0	12.9	1.1	x
O=C(Cc1ccccn1)N1CCCCN2[C@@H](CO)[C@H](c3ccc(C#Cc4ccccc4)cc3)[C@@H]2C1	x	x	x	x	9.7	x
O=C(N/N=C/c1c(O)n(-c2ccccc2)c(=S)[nH]c1=O)c1ccccc1	x	-11.0	3.4	26.5*	63.6*	x	BSA probe FL=-11.2;TCR-CD3 conf=6.8
COc1cc(C(=O)OC2C[C@H]3CC[C@@H](C2)N3C)ccc1O (stereo partly specified)	4.7	6.5	2.8	3.8	-4.2	x
COC(=O)C1=C(c2ccc(OCc3ccccc3)cc2)C[C@@H]2CC[C@H]1N2C(=O)NCc1ccc(C(C)(C)C)cc1	-32.0	-2.8	33.0*	-0.8	x	50.1*
Cc1cccc(-n2c(O)c(/C=N/NC(=O)c3ccncc3)c(=O)[nH]c2=O)c1	x	-4.7	7.2	5.2	x	x
C/C(=N\NC(=O)c1ccccc1O)c1c(O)n(Cc2ccccc2)c(=O)[nH]c1=O	23.2	4.1	25.3	33.6*	-7.8	x	BSA probe FL=-15.1;TCR-CD3 conf=36.7*
O=C(N/N=C/c1c(O)n(CCC2=CCCCC2)c(=S)[nH]c1=O)c1ccccc1	28.0	-27.3	6.5	-1.2	27.1	x
CC=Cc1ccc2n(c1=O)C[C@H]1[C@H](CO)[C@@H](C(=O)O)[C@@H]2N1S(=O)(=O)c1ccccc1F (mixture of isomers)	x	x	x	x	2.8	x
COC(=O)C1=C(c2ccc(OCc3ccccc3)cc2)C[C@@H]2CC[C@H]1N2C(=O)NCc1ccc(OC)cc1	-39.9	-9.5	40.8*	-1.5	x	43.4*
CN(C)c1ccc(C=C2C(=O)NC(=O)NC2=O)cc1	-0.6	0.6	1.3	-2.7	-8.6	x
SMILES	HTRA1 inh	SIAE inh	mABHD4 FP	TCR-CD3 inh	ARNT TACC3 PPI	mABHD4 conf	others
C/C(=N\NC(=O)c1ccncc1)c1c(O)n(Cc2ccccc2)c(=O)[nH]c1=O	5.2	-0.2	8.1	19.5*	22.5	x	BSA probe FL=-7.3;TCR-CD3 conf=11.4
COc1cc(O)c(C(=O)O)c(-c2cc(O)c(O)cc2C)c1	21.0	12.6	36.7*	11.2	2.3	33.3*
COC(=O)C1=C(c2ccc(OCc3ccccc3)cc2)C[C@@H]2CC[C@H]1N2C(=O)NCc1ccccc1	-22.8	-5.1	21.0	7.1	-0.4	x
O=C(Cc1ccncc1)N1CCCCN2[C@@H](CO)[C@@H](c3ccc(C#Cc4ccccc4F)cc3)[C@@H]2C1	x	x	x	x	-4.6	x
O=P(Oc1ccccc1)(Oc1ccccc1)C(O)c1ccc(Cl)cc1 (stereo unspecified)	-7.5	1.5	32.5*	3.3	9.6	16.0
O=C(N/N=C/c1c(O)n(CCC2=CCCCC2)c(=O)[nH]c1=O)c1ccccc1	12.1	3.0	11.7	0.6	50.6*	x	AlphaScreen ctr=-16.0%
O=C(N/N=C/c1c(O)n(C2CC2)c(=S)[nH]c1=O)c1ccccc1O	4.3	-21.6	35.1*	11.2	59.9*	24.8
Cc1ccc(-n2c(=S)[nH]c3ccc(C)cc3c2=O)cc1	-2.2	-3.6	46.4*	-5.8	x	33.4*
COC(=O)C1=C(c2cccc(OCc3ccccc3)c2)C[C@@H]2CC[C@H]1N2C(=O)NCc1ccc(OC)cc1	-35.3	-8.7	-2.4	1.5	3.6	x
COC(=O)C1=C(c2ccc(OCc3ccccc3)cc2)C[C@@H]2CC[C@H]1N2C(=O)NCc1cccc(OC)c1	-37.1	-11.4	30.8*	2.4	-3.3	35.4*
COC(=O)C1=C(c2ccc(OCc3ccccc3)cc2)C[C@@H]2CC[C@H]1N2C(=O)NCc1ccc2c(c1)OCO2	-24.3	0.0	50.7*	4.5	x	33.5*
CNc1ccc2oc(C[C@H]3O[C@@]4(CC[C@H]3C)O[C@H]([C@H](C)C(=O)c3ccc[nH]3)[C@H](C)C[C@H]4C)nc2c1C(=O)O	35.3	10.9	29.9*	-0.1	-3.8	19.3
O=C(N/N=C/c1c(O)n(Cc2ccccc2)c(=O)[nH]c1=O)c1ccncc1	x	3.8	23.6	26.2*	x	x	BSA probe FL=-10.7;TCR-CD3 conf=9.3
O=C(Nc1ccc(Cl)cc1)O/N=C(\c1ccccc1)c1ccccn1	1.8	2.3	4.3	-6.6	50.2*	x	AlphaScreen ctr=-37.9%
O=c1[nH]c(=S)n(C2CC2)c(O)c1C=NCc1ccc(F)cc1	6.6	-5.3	0.2	-8.0	-1.7	x
